From ChEMBL document CHEMBL4229515, “A novel synthesis of 2-arylbenzimidazoles in molecular sieves-MeOH system and their antitubercular activity” (Bioorg Med Chem, 2018)

How the values were obtained:
[1] = system: Mus musculus; test: Acute toxicity in Swiss albino mouse assessed as effect on MDA levels per mg of tissue protein at 5 mg/kg, po after 7 days (reference value: 0.24 +/- 0.05 nmol); format: organism-based; details: in vivo, 168 h
[2] = system: Mus musculus; test: Acute toxicity in Swiss albino mouse assessed as effect on albumin levels at 1000 mg/kg, po after 7 days (reference value: 3.53 +/- 0.35 mg/dL); format: organism-based; details: in vivo, 168 h
[3] = system: Mus musculus; test: Acute toxicity in Swiss albino mouse assessed as effect on body weight at 1000 mg/kg, po after 7 days (reference value: 28.25 +/- 0.54 g); format: organism-based; details: in vivo, 168 h
[4] = system: Mus musculus; test: Acute toxicity in Swiss albino mouse assessed as effect on ALKP levels at 1000 mg/kg, po after 7 days (reference value: 219.20 +/- 5.9 U/L); format: organism-based; details: in vivo, 168 h
[5] = system: Mus musculus; test: Acute toxicity in Swiss albino mouse assessed as effect on MDA levels per mg of tissue protein at 1000 mg/kg, po after 7 days (reference value: 0.24 +/- 0.05 nmol); format: organism-based; details: in vivo, 168 h
[6] = system: Mus musculus; test: Acute toxicity in Swiss albino mouse assessed as effect on SGPT levels at 5 mg/kg, po after 7 days (reference value: 16.08 +/- 1.38 U/L); format: organism-based; details: in vivo, 168 h
[7] = system: Mus musculus; test: Acute toxicity in Swiss albino mouse assessed as effect on albumin levels at 50 mg/kg, po after 7 days (reference value: 3.53 +/- 0.35 mg/dL); format: organism-based; details: in vivo, 168 h
[8] = system: Mus musculus; test: Acute toxicity in Swiss albino mouse assessed as effect on cholesterol levels at 50 mg/kg, po after 7 days (reference value: 89.73 +/- 10.76 mg/dL); format: organism-based; details: in vivo, 168 h
[9] = target: DNA gyrase subunit A/DNA gyrase subunit B (Mycobacterium tuberculosis (strain ATCC 25618 / H37Rv), UniProt P9WG45+P9WG47); test: Inhibition of Mycobacterium tuberculosis DNA gyrase supercoiling activity using relaxed pBR322 as substrate after 30 mins by agarose gel electrophoresis; format: protein-complex assay
[10] = system: Mus musculus; test: Acute toxicity in Swiss albino mouse assessed as effect on serum protein levels at 300 mg/kg, po after 7 days (reference value: 0.10 +/- 0.004 mg/mL); format: organism-based; details: in vivo, 168 h
[11] = system: Mus musculus; test: Acute toxicity in Swiss albino mouse assessed as effect on haemoglobin levels at 50 mg/kg, po after 7 days (reference value: 12.29 +/- 0.53 g/dL); format: organism-based; details: in vivo, 168 h
[12] = system: Mus musculus; test: Acute toxicity in Swiss albino mouse assessed as effect on haemoglobin levels at 300 mg/kg, po after 7 days (reference value: 12.29 +/- 0.53 g/dL); format: organism-based; details: in vivo, 168 h
[13] = system: Mus musculus; test: Acute toxicity in Swiss albino mouse assessed as effect on MDA levels per mg of tissue protein at 300 mg/kg, po after 7 days (reference value: 0.24 +/- 0.05 nmol); format: organism-based; details: in vivo, 168 h
[14] = system: Mus musculus; test: Acute toxicity in Swiss albino mouse assessed as effect on body weight at 50 mg/kg, po after 7 days (reference value: 28.25 +/- 0.54 g); format: organism-based; details: in vivo, 168 h
[15] = system: Mus musculus; test: Acute toxicity in Swiss albino mouse assessed as effect on ALKP levels at 50 mg/kg, po after 7 days (reference value: 219.20 +/- 5.9 U/L); format: organism-based; details: in vivo, 168 h
[16] = system: Mus musculus; test: Acute toxicity in Swiss albino mouse assessed as effect on absolute spleen weight at 5 to 1000 mg/kg, po after 7 days; format: organism-based; details: in vivo, 168 h
Procedure, shortened: (§1)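 Single acute oral dose of 5, 50, 300 or 1000 mg/kg body weight, with an untreated control group; n=6 mice per group. Animals observed for 7 days for morbidity, mortality, behaviour and body weight. At the end, blood and serum were analysed, and organs were examined grossly with absolute and relative weights. Data are mean±SE; P<0.05 was taken as significant versus control and the lower-dose groups.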

[17] = system: Mus musculus; test: Acute toxicity in Swiss albino mouse assessed as effect on GSH levels per mg of tissue protein at 5 mg/kg, po after 7 days (reference value: 17.64 +/- 1.03 micromol); format: organism-based; details: in vivo, 168 h
[18] = system: Mus musculus; test: Acute toxicity in Swiss albino mouse assessed as effect on absolute lung weight at 5 to 1000 mg/kg, po after 7 days; format: organism-based; details: in vivo, 168 h; procedure, shortened: as §1
[19] = system: Mus musculus; test: Acute toxicity in Swiss albino mouse assessed as effect on cholesterol levels at 1000 mg/kg, po after 7 days (reference value: 89.73 +/- 10.76 mg/dL); format: organism-based; details: in vivo, 168 h
[20] = system: Mus musculus; test: Acute toxicity in Swiss albino mouse assessed as effect on albumin levels at 300 mg/kg, po after 7 days (reference value: 3.53 +/- 0.35 mg/dL); format: organism-based; details: in vivo, 168 h
[21] = system: Mus musculus; test: Acute toxicity in Swiss albino mouse assessed as effect on SGPT levels at 1000 mg/kg, po after 7 days (reference value: 16.08 +/- 1.38 U/L); format: organism-based; details: in vivo, 168 h
[22] = system: Mus musculus; test: Acute toxicity in Swiss albino mouse assessed as effect on serum protein levels at 50 mg/kg, po after 7 days (reference value: 0.10 +/- 0.004 mg/mL); format: organism-based; details: in vivo, 168 h
[23] = system: Mus musculus; test: Acute toxicity in Swiss albino mouse assessed as effect on relative brain weight at 5 to 1000 mg/kg, po after 7 days; format: organism-based; details: in vivo, 168 h; procedure, shortened: as §1
[24] = system: Mus musculus; test: Acute toxicity in Swiss albino mouse assessed as effect on triglyceride levels at 50 mg/kg, po after 7 days (reference value: 45.21 +/- 2.95 mg/dL); format: organism-based; details: in vivo, 168 h
[25] = system: Mus musculus; test: Acute toxicity in Swiss albino mouse assessed as effect on triglyceride levels at 300 mg/kg, po after 7 days (reference value: 45.21 +/- 2.95 mg/dL); format: organism-based; details: in vivo, 168 h
[26] = system: Mus musculus; test: Acute toxicity in Swiss albino mouse assessed as effect on albumin levels at 5 mg/kg, po after 7 days (reference value: 3.53 +/- 0.35 mg/dL); format: organism-based; details: in vivo, 168 h
[27] = system: Mus musculus; test: Acute toxicity in Swiss albino mouse assessed as effect on cholesterol levels at 300 mg/kg, po after 7 days (reference value: 89.73 +/- 10.76 mg/dL); format: organism-based; details: in vivo, 168 h
[28] = system: Mus musculus; test: Acute toxicity in Swiss albino mouse assessed as effect on haemoglobin levels at 5 mg/kg, po after 7 days (reference value: 12.29 +/- 0.53 g/dL); format: organism-based; details: in vivo, 168 h
[29] = system: Mus musculus; test: Acute toxicity in Swiss albino mouse assessed as effect on SGPT levels at 50 mg/kg, po after 7 days (reference value: 16.08 +/- 1.38 U/L); format: organism-based; details: in vivo, 168 h
[30] = system: Mus musculus; test: Acute toxicity in Swiss albino mouse assessed as effect on WBC count at 300 mg/kg, po after 7 days (reference value: 7.47 +/- 1.61 10^3/mm3); format: organism-based; details: in vivo, 168 h
[31] = system: Mus musculus; test: Acute toxicity in Swiss albino mouse assessed as effect on tissue protein levels at 5 mg/kg, po after 7 days (reference value: 0.06 +/- 0.004 mg/mL); format: organism-based; details: in vivo, 168 h
[32] = system: Mus musculus; test: Acute toxicity in Swiss albino mouse assessed as effect on ALKP levels at 300 mg/kg, po after 7 days (reference value: 219.20 +/- 5.9 U/L); format: organism-based; details: in vivo, 168 h
[33] = system: Mus musculus; test: Acute toxicity in Swiss albino mouse assessed as effect on relative liver weight at 5 to 300 mg/kg, po after 7 days; format: organism-based; details: in vivo, 168 h; procedure, shortened: as §1
[34] = system: Mus musculus; test: Acute toxicity in Swiss albino mouse assessed as effect on RBC count at 1000 mg/kg, po after 7 days (reference value: 7.61 +/- 0.54 10^6/mm3); format: organism-based; details: in vivo, 168 h

Chain of DNA gyrase subunit A/DNA gyrase subunit B (P9WG45 whole entry): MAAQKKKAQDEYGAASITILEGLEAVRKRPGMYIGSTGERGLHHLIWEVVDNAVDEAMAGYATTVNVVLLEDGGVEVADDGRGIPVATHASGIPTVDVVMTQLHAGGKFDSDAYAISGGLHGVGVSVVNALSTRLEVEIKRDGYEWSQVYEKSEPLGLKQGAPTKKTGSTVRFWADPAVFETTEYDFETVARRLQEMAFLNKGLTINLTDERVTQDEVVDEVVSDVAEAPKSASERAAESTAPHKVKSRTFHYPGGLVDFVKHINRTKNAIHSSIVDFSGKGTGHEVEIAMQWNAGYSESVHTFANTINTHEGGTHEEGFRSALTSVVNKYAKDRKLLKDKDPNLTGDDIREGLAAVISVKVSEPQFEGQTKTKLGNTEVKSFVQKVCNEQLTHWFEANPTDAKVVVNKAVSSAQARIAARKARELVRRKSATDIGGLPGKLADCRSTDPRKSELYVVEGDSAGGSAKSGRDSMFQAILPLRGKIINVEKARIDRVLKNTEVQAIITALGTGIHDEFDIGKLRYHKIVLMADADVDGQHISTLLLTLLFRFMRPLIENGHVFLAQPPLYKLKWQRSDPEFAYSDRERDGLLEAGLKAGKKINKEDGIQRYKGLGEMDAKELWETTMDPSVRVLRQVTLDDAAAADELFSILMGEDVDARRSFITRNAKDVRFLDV
Chain of DNA gyrase subunit A/DNA gyrase subunit B (P9WG47 whole entry): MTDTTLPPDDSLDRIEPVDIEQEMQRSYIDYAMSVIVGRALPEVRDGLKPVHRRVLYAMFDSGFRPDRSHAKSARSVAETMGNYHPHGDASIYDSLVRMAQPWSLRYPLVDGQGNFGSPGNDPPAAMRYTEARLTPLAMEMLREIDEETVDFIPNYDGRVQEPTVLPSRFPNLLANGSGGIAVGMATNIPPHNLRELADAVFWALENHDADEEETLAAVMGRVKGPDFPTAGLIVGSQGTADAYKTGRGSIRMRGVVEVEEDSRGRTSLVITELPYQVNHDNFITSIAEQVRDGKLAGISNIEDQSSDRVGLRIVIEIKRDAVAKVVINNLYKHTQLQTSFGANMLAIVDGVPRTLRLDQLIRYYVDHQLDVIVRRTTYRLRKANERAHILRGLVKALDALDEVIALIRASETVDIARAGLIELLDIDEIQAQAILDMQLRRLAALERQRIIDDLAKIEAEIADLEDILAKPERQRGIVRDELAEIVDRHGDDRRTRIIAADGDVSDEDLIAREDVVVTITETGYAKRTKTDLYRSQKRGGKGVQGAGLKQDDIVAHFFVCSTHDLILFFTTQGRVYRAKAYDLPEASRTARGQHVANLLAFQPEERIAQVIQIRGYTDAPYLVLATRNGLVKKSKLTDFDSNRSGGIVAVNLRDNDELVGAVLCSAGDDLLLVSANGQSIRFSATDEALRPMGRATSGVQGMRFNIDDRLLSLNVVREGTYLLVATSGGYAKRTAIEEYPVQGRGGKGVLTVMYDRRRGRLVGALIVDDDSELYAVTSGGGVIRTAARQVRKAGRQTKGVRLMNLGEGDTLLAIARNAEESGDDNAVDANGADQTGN

Q: How did the Activity [1] turn out when COc1ccc2c(c1)nc(-c1ccccc1OC)n2Cc1ccccc1OC was run?
A: 0.26 nmol

Q: What about the Activity [2] of the same molecule?
A: 2.89 mg/dL

Q: What about the Activity [3] of the same molecule?
A: 22.86 g

Q: And the Activity [4]?
A: 118.06 U/L

Q: What about the Activity [5] of the same molecule?
A: 0.71 nmol

Q: And the Activity [6]?
A: 15.26 U/L

Q: And the Activity [7]?
A: 3.58 mg/dL

Q: What about the Activity [8] of the same molecule?
A: 85.13 mg/dL

Q: And the IC50 [9]?
A: 358 µM

Q: And the Activity [10]?
A: 0.09 mg/mL

Q: And the Activity [11]?
A: 11.45 g/dL

Q: What about the Activity [12] of the same molecule?
A: 11.51 g/dL

Q: And the Activity [13]?
A: 0.39 nmol

Q: And the Activity [14]?
A: 27.61 g

Q: What about the Activity [15] of the same molecule?
A: 171.7 U/L

Q: What about the Activity [16] of the same molecule?
A: Non-Toxic

Q: And the Activity [17]?
A: 15.6 µmol

Q: What about the Activity [18] of the same molecule?
A: Non-Toxic

Q: What about the Activity [19] of the same molecule?
A: 115.43 mg/dL

Q: What about the Activity [20] of the same molecule?
A: 3.79 mg/dL

Q: And the Activity [21]?
A: 11.72 U/L

Q: What about the Activity [22] of the same molecule?
A: 0.09 mg/mL

Q: What about the Activity [23] of the same molecule?
A: Non-Toxic

Q: And the Activity [24]?
A: 41.98 mg/dL

Q: What about the Activity [25] of the same molecule?
A: 43.04 mg/dL

Q: And the Activity [26]?
A: 3.81 mg/dL

Q: And the Activity [27]?
A: 97.14 mg/dL

Q: And the Activity [28]?
A: 10.81 g/dL

Q: What about the Activity [29] of the same molecule?
A: 15.98 U/L

Q: What about the Activity [30] of the same molecule?
A: 5.67 10^3/mm3

Q: And the Activity [31]?
A: 0.06 mg/mL

Q: And the Activity [32]?
A: 169.24 U/L

Q: And the Activity [33]?
A: Non-Toxic

Q: What about the Activity [34] of the same molecule?
A: 7.33 10^6/mm3
